Assay results as given in ChEMBL document CHEMBL3272237, “Gliotoxin analogues as inhibitors of reverse transcriptase. 1. Effect of lipophilicity” (J Med Chem, 1978).

Legend:
[1] = system: Moloney murine leukemia virus; experiment: Inhibition of Moloney murine leukemia virus reverse transcriptase using [3H-methyl]-dTTP as substrate after 120 mins; set-up: unit not given here
Summary of the method: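 Enzyme source was Moloney MLV from infected NIH-3T3 cells, gradient-purified, used as whole virus. Mix: 40 mM Tris-HCl pH 7.8, 50 mM NaCl, 2 mM MnCl2, 1.6 mM DTT, 0.0125% Triton X-100, 0.64 mM each dATP/dCTP/dGTP, [methyl-3H]dTTP. Compounds were tested at 4–400 μg/mL (Me2SO up to 4%). Incubation was 37 °C, sampled at 120 min for acid-precipitable counts, mean of three runs. I50 read from %-of-Me2SO-control plot.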

[2] = Lipophilicity of the compound by reversed-phase TLC analysis; assay type: physicochemical; settings: RP-TLC on silylated silica plates impregnated with Dow-Corning 704 fluid
Summary of the method: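 Silica gel F-254 plates were silanized with 5% (CH3)2SiCl2 in toluene, then impregnated with 5% Dow-Corning 704 fluid in ether. Spots were 1 μL of 3 mg/mL CH2Cl2 solution. Plates were developed in acetone–water 3:1 saturated with the fluid and visualized with 2% aqueous AgNO3. Rm = log(1/Rf − 1), averaged over five determinations.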

[3] = Lipophilicity of the compound by reversed-phase HPLC analysis; settings: ODS stationary phase, MeOH-H2O (2:1) mobile phase

Row | Compound | log(I50×10^5) [1] | Rm [2] | log k' [3]
1 | CCN1C(=O)C23SSC1(C)C(=O)N2c1ccccc1C3(C)C (stereo unspecified) | 1.89 | 0.1636 | -0.34
2 | CCCN1C(=O)C23SSC1(C)C(=O)N2c1ccccc1C3(C)C (stereo unspecified) | 1.06 | 0.2717 | -0.0817
3 | CN1C(=O)C23SSC1(c1ccccc1)C(=O)N2c1ccccc1C3(C)C (stereo unspecified) | 0.978 | 0.3007 | -0.0527
4 | CC(C)N1C(=O)C23SSC1(C)C(=O)N2c1ccccc1C3(C)C (stereo unspecified) | 1.93 | 0.2769 | -0.1291
5 | CN1CC(=O)N2c3ccccc3C(C)(C)C2(S)C1=O (stereo unspecified) | 2.07 | 0.0132 | -1.067
6 | CC12SSC3(C(=O)N1Cc1ccccc1)N(C2=O)c1ccccc1C3(C)C (stereo unspecified) | 0.574 | 0.3514 | 0.0994
7 | CC12SSC3(C(=O)N1c1ccccc1)N(C2=O)c1ccccc1C3(C)C (stereo unspecified) | 1.69 | 0.2892 | -0.1127
